In data set [1] the test system is Escherichia coli. The data set is described as follows: Antibacterial activity Escherichia coli ATCC 25922 assessed as inhibition of visible bacterial growth incubated for 18 hrs by microbroth dilution assay. In kind it is functional. The method in brief: (§1)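 CLSI broth microdilution. Strains streaked from glycerol stocks onto blood agar (16 h, 37 °C); single colonies grown in TSB at 37 °C, 220 rpm, to OD600 about 0.5. Diluted in MHB to 2 × 10^5 CFU/mL and mixed 1:1 with compounds serially diluted in MHB from DMSO stocks (colistin from water stocks), polypropylene plates. Sealed, 18 h at 37 °C, 600 rpm. MIC taken as lowest concentration preventing visible growth, three technical replicates.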
A general note: In broth dilution the organism is exposed to a series of concentrations in liquid medium.

The next data set has as its system Pseudomonas aeruginosa. The data set is described as follows: Antibacterial activity Pseudomonas aeruginosa PAO1 assessed as inhibition of visible bacterial growth incubated for 18 hrs by microbroth dilution assay. In kind it is functional. The method in brief: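 CLSI broth microdilution. Colonies from blood agar (16 h, 37 °C) grown in TSB at 37 °C, 220 rpm, to OD600 about 0.5, then diluted in MHB to 2 × 10^5 CFU/mL. Added to DMSO-stock compounds serially diluted in MHB in polypropylene plates. Sealed, 18 h at 37 °C, 600 rpm. MIC = lowest concentration with no visible growth; three technical replicates.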

The test system of data set [2] is Escherichia coli. The data set is described as follows: Antibacterial activity Escherichia coli MCR-1 assessed as inhibition of visible bacterial growth incubated for 18 hrs by microbroth dilution assay. In kind it is functional. In a few lines: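 Colistin-resistant E. coli 25922 carrying MCR-1, grown from glycerol stock in kanamycin-supplemented TSB for 16 h at 37 °C, 220 rpm. Diluted 100-fold in kanamycin-supplemented TSB and grown to OD600 about 0.5, then diluted in MHB to 2 × 10^5 CFU/mL. Combined 1:1 with MHB serial dilutions of compounds. Sealed, 18 h at 37 °C, 600 rpm; lowest concentration without visible growth, triplicate technical replicates.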

A further data set concerns Acinetobacter baumannii. Description: Antibacterial activity Acinetobacter baumannii ATCC 17961 assessed as inhibition of visible bacterial growth incubated for 18 hrs by microbroth dilution assay. In kind it is functional. The method in brief: as §1
The next data set deals with Staphylococcus aureus. Description: Antibacterial activity Staphylococcus aureus USA300 assessed as inhibition of visible bacterial growth incubated for 18 hrs by microbroth dilution assay. In kind it is functional. In a few lines: as §1
For a further data set, the system named is Klebsiella pneumoniae. The data set is described as follows: Antibacterial activity Klebsiella pneumoniae ATCC 13883 assessed as inhibition of visible bacterial growth incubated for 18 hrs by microbroth dilution assay. In kind it is functional. In a few lines:
as §1

Data set [3] can be described thus: Hemolytic activity in sheep red blood cell assessed as hemolysis at 1 to 128 ug/ml incubated for 1 hrs relative to control. In kind it is toxicity, cell-based, Ovis aries, Erythrocyte. As to conditions: sheep red blood cells (erythrocytes), at 1 to 128 µg/mL, dose 1-128 µg/ml, read-out: Activity. The method in brief:
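Defibrinated sheep erythrocytes washed five times in PBS with 0.002% Tween20 and normalized so the Triton control reads 2.5–3.0 at 415 nm. Mixed 1:1 with compound serial dilutions (128–1 μg/mL) and incubated 1 h at 37 °C, 500 rpm. Supernatant A415 is background-corrected with buffer and expressed as percent of 0.1% Triton X-100 (final). Run in triplicate.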

Converted amounts (≈) assume the structure as drawn. Where a SMILES comes first, the peptide text is derived from it. [ ]: non-standard residue; d: D form. The star is where a group is joined. ξ: configuration not given here. Octanoyl(7-Me) = CC(C)CCCCCC(=O)*; Hexanoyl(4ξ-Me) = CCC(C)CCC(=O)*; dOrn = NCCC[C@@H](N)C(=O)O; Orn = NCCC[C@H](N)C(=O)O; Dap = NC[C@H](N)C(=O)O

The term MIC denotes the least concentration at which growth counts as inhibited. Turning to `CCC(C)CCC(=O)N[C@H](C)C(=O)N[C@H](Cc1ccc(O)cc1)C(=O)N[C@H](Cc1c[nH]c2ccccc12)C(=O)N[C@H](CCCN)C(=O)N[C@@H](CCCN)C(=O)NCC(=O)N[C@H](CCCN)C(=O)N[C@@H](Cc1c[nH]c2ccccc12)C(=O)N[C@H](C(=O)N[C@H](C(=O)NCC(=O)N[C@@H](CO)C(N)=O)[C@@H](C)CC)[C@@H](C)O` (stereo partly drawn) ({Hexanoyl(4ξ-Me)}-[dA][dY][dW][dOrn][Orn]G[dOrn]WTIGS-NH2), the MIC with Escherichia coli [1] is 16 mg/L (≈ 10.7 µM); in the data set on Pseudomonas aeruginosa, 8 mg/L (≈ 5.36 µM); with Escherichia coli [2] it was 16 mg/L (≈ 10.7 µM); in the data set with Acinetobacter baumannii, 8 mg/L (≈ 5.36 µM); in the data set with Staphylococcus aureus, greater than 32 mg/L; with Klebsiella pneumoniae it was 16 mg/L (≈ 10.7 µM).
Consider `CCC(C)CCC(=O)N[C@H](CC(N)=O)C(=O)N[C@H](Cc1ccc(O)cc1)C(=O)N[C@H](Cc1c[nH]c2ccccc12)C(=O)N[C@H](CCCN)C(=O)N[C@@H](CCCN)C(=O)NCC(=O)N[C@H](CCCN)C(=O)N[C@@H](Cc1c[nH]c2ccccc12)C(=O)N[C@H](C(=O)N[C@H](C(=O)NCC(=O)N[C@@H](C)C(N)=O)[C@@H](C)CC)[C@@H](C)O` (stereo partly drawn) ({Hexanoyl(4ξ-Me)}-[dN][dY][dW][dOrn][Orn]G[dOrn]WTIGA-NH2), for which the MIC in the data set with Escherichia coli [1] is 8 mg/L (≈ 5.26 µM); in the data set with Pseudomonas aeruginosa, 8 mg/L (≈ 5.26 µM); with Escherichia coli [2], 8 mg/L (≈ 5.26 µM); in the data set on Acinetobacter baumannii, 4 mg/L (≈ 2.63 µM); in the data set on Staphylococcus aureus it was greater than 32 mg/L; in the data set on Klebsiella pneumoniae, 8 mg/L (≈ 5.26 µM).
Take `CCC(C)CCC(=O)N[C@H](CC(N)=O)C(=O)N[C@H](Cc1ccc(O)cc1)C(=O)N[C@H](Cc1c[nH]c2ccccc12)C(=O)N[C@H](CCCN)C(=O)N[C@@H](CCCN)C(=O)NCC(=O)N[C@H](CCCN)C(=O)N[C@@H](Cc1c[nH]c2ccccc12)C(=O)N[C@@H](CC(=O)O)C(=O)N[C@H](C(=O)NCC(N)=O)[C@@H](C)CC` (stereo partly drawn) ({Hexanoyl(4ξ-Me)}-[dN][dY][dW][dOrn][Orn]G[dOrn]WDIG-NH2): the MIC in the data set with Escherichia coli [1] and in the data set on Escherichia coli [2] was greater than 32 mg/L each time.
For the molecule `CCC(C)CCC(=O)N[C@H](CC(N)=O)C(=O)N[C@H](C)C(=O)N[C@H](Cc1c[nH]c2ccccc12)C(=O)N[C@H](CCCN)C(=O)N[C@@H](CCCN)C(=O)NCC(=O)N[C@H](CCCN)C(=O)N[C@@H](Cc1c[nH]c2ccccc12)C(=O)N[C@H](C(=O)N[C@H](C(=O)NCC(=O)N[C@@H](CO)C(N)=O)[C@@H](C)CC)[C@@H](C)O` (stereo partly drawn) ({Hexanoyl(4ξ-Me)}-[dN][dA][dW][dOrn][Orn]G[dOrn]WTIGS-NH2), the MIC is greater than 32 mg/L in the data set with Escherichia coli [1]; 16 mg/L (≈ 11.1 µM) with Pseudomonas aeruginosa; greater than 32 mg/L with Escherichia coli [2]; greater than 32 mg/L in the data set on Acinetobacter baumannii; greater than 32 mg/L with Staphylococcus aureus; greater than 32 mg/L in the data set with Klebsiella pneumoniae.
In the case of `CC[C@H](C)[C@H](NC(=O)[C@@H](NC(=O)[C@H](Cc1c[nH]c2ccccc12)NC(=O)[C@@H](CCCN)NC(=O)CNC(=O)[C@H](C)NC(=O)[C@@H](CCCN)NC(=O)[C@@H](Cc1c[nH]c2ccccc12)NC(=O)[C@@H](Cc1ccc(O)cc1)NC(=O)[C@@H](CO)NC(=O)CCCCCC(C)C)[C@@H](C)O)C(=O)N[C@@H](CC(N)=O)C(=O)NCC(=O)NCC(N)=O` ({Octanoyl(7-Me)}-[dS][dY][dW][dOrn]AG[dOrn]WTINGG-NH2), the MIC in the data set with Escherichia coli [2] is greater than 32 mg/L.
On to `CC[C@H](C)[C@H](NC(=O)[C@H](CN)NC(=O)[C@H](Cc1c[nH]c2ccccc12)NC(=O)[C@@H](CCCN)NC(=O)CNC(=O)[C@H](CCCN)NC(=O)[C@@H](CCCN)NC(=O)[C@@H](Cc1c[nH]c2ccccc12)NC(=O)[C@@H](Cc1ccc(O)cc1)NC(=O)[C@@H](CO)NC(=O)CCCCCC(C)C)C(=O)N[C@@H](CC(N)=O)C(=O)NCC(=O)NCC(N)=O` ({Octanoyl(7-Me)}-[dS][dY][dW][dOrn][Orn]G[dOrn]W[Dap]INGG-NH2), for which the MIC in the data set on Pseudomonas aeruginosa stood at 18 mg/L (≈ 11.2 µM). In addition, the hemolysis at 1 h in data set [3] is less than 0.1%.

The values above are taken from ChEMBL document CHEMBL5380865, “Linearization of the Brevicidine and Laterocidine Lipopeptides Yields Analogues That Retain Full Antibacterial Activity” (J Med Chem, 2023).
